Reference: ChEMBL document CHEMBL4330069, “Boosting the efficacy of anti-MRSA β-lactam antibiotics via an easily accessible, non-cytotoxic and orally bioavailable FtsZ inhibitor” (Eur J Med Chem, 2019)
≈ marks a conversion by molar mass, not a printed value.

Columns and labels:
[1] = tested on: Staphylococcus aureus; assay: Synergistic antibacterial activity against multidrug-resistant Staphylococcus aureus isolate 200 in presence of cloxacillin by broth microdilution assay; assay type: functional
Summary of the method: (§1)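 Clinical MRSA isolate panel; compound and β-lactam tested alone and in combination by CLSI broth microdilution, compounds dissolved in DMSO, growth inhibition scored by eye, run in duplicate. FIC index = FIC(compound) + FIC(drug), each the MIC in combination divided by the MIC alone; an index ≤ 0.5 was called synergy.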

[2] = tested on: Staphylococcus aureus; assay: Synergistic antibacterial activity against multidrug-resistant Staphylococcus aureus isolate 3411 in presence of cefuroxime by broth microdilution assay; assay type: functional
[3] = tested on: Staphylococcus aureus; assay: Antibacterial activity against multidrug-resistant Staphylococcus aureus ATCC 43300 infected in BALB/C mouse assessed as mouse survival at 50 mg/kg, ip bid co-administered with 25 mg/kg, ip bid cefuroxime measured on day 4 post infection (reference value: 50%)
[4] = tested on: Staphylococcus aureus; assay: Synergistic antibacterial activity against multidrug-resistant Staphylococcus aureus isolate 1136 in presence of meropenem by broth microdilution assay; assay type: functional; summary of the method: as §1
[5] = tested on: Staphylococcus aureus; assay: Antibacterial activity against multidrug-resistant Staphylococcus aureus isolate 2973 by broth microdilution assay; assay type: functional
Summary of the method: (§2)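 Broth microdilution MIC per CLSI guidelines against clinical MRSA isolates, for β-lactams and test compound alone and in combination. Compounds were dissolved in DMSO. Growth was read by eye, in duplicate. FIC index = FIC(compound) + FIC(drug); synergy defined as FIC index ≤0.5.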

[6] = tested on: Staphylococcus aureus; assay: Synergistic antibacterial activity against multidrug-resistant Staphylococcus aureus isolate 254 in presence of cloxacillin by broth microdilution assay; assay type: functional
Summary of the method: (§3)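 CLSI broth microdilution on clinical MRSA isolates. MICs were measured for the β-lactam alone, the test agent alone and the two combined. Compounds were dissolved in DMSO, and growth inhibition was scored by eye. FIC index is the sum, over both agents, of MIC in combination divided by MIC alone. An FIC index ≤0.5 was taken as synergy.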

[7] = tested on: Staphylococcus aureus; assay: Synergistic antibacterial activity against multidrug-resistant Staphylococcus aureus isolate 200 assessed as fractional Inhibitory concentration index in presence of meropenem by broth microdilution assay; assay type: functional
Summary of the method: (§4)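 CLSI broth microdilution run on clinical MRSA isolates with each β-lactam alone, the test agent alone, and the two combined; agents dissolved in DMSO. Growth inhibition was read by eye. FIC index = FIC(compound) + FIC(β-lactam), where each FIC is the MIC in combination divided by the MIC alone. An index ≤0.5 was taken as synergy.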

[8] = tested on: Staphylococcus aureus; assay: Synergistic antibacterial activity against multidrug-resistant Staphylococcus aureus isolate 1717 in presence of methicillin by broth microdilution assay; assay type: functional; summary of the method: as §1
[9] = tested on: Staphylococcus aureus; assay: Synergistic antibacterial activity against multidrug-resistant Staphylococcus aureus isolate 2973 in presence of cefuroxime by broth microdilution assay; assay type: functional; summary of the method: as §3
[10] = tested on: L929; assay: Cytotoxicity against mouse L929 cells by MTS assay; assay type: cell-based
Summary of the method: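 MTS assay on L929 mouse fibroblasts; IC50 reported as the average of three independent measurements.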

[11] = tested on: Staphylococcus aureus; assay: Synergistic antibacterial activity against multidrug-resistant Staphylococcus aureus isolate 254 in presence of cefuroxime by broth microdilution assay; assay type: functional; summary of the method: as §3
[12] = tested on: Staphylococcus aureus; assay: Synergistic antibacterial activity against multidrug-resistant Staphylococcus aureus isolate 1402 assessed as fractional Inhibitory concentration index in presence of meropenem by broth microdilution assay; assay type: functional; summary of the method: as §4
[13] = tested on: Staphylococcus aureus; assay: Synergistic antibacterial activity against multidrug-resistant Staphylococcus aureus isolate 2728 in presence of cloxacillin by broth microdilution assay; assay type: functional; summary of the method: as §3
[14] = tested on: Staphylococcus aureus; assay: Antibacterial activity against multidrug-resistant Staphylococcus aureus isolate 256 by broth microdilution assay; assay type: functional; summary of the method: as §2
[15] = tested on: Staphylococcus aureus; assay: Synergistic antibacterial activity against multidrug-resistant Staphylococcus aureus isolate 3267 in presence of methicillin by broth microdilution assay; assay type: functional; summary of the method: as §3
[16] = tested on: Staphylococcus aureus; assay: Synergistic antibacterial activity against multidrug-resistant Staphylococcus aureus isolate 1749 assessed as fractional Inhibitory concentration index in presence of amoxicillin by broth microdilution assay; assay type: functional; summary of the method: as §4
[17] = tested on: Staphylococcus aureus; assay: Synergistic antibacterial activity against multidrug-resistant Staphylococcus aureus isolate 2919 in presence of cloxacillin by broth microdilution assay; assay type: functional; summary of the method: as §3
[18] = tested on: Staphylococcus aureus; assay: Synergistic antibacterial activity against multidrug-resistant Staphylococcus aureus isolate 1717 in presence of cefuroxime by broth microdilution assay; assay type: functional; summary of the method: as §1
[19] = tested on: Staphylococcus aureus; assay: Synergistic antibacterial activity against multidrug-resistant Staphylococcus aureus isolate 2728 in presence of amoxicillin by broth microdilution assay; assay type: functional; summary of the method: as §3
[20] = tested on: Staphylococcus aureus; assay: Synergistic antibacterial activity against multidrug-resistant Staphylococcus aureus isolate 2224 assessed as fractional Inhibitory concentration index in presence of amoxicillin by broth microdilution assay; assay type: functional; summary of the method: as §4
[21] = tested on: Staphylococcus aureus; assay: Synergistic antibacterial activity against multidrug-resistant Staphylococcus aureus isolate 85 assessed as fractional Inhibitory concentration index in presence of cefuroxime by broth microdilution assay; assay type: functional
[22] = tested on: Staphylococcus aureus; assay: Synergistic antibacterial activity against multidrug-resistant Staphylococcus aureus isolate 1749 assessed as fractional Inhibitory concentration index in presence of cloxacillin by broth microdilution assay; assay type: functional; summary of the method: as §4
[23] = tested on: Staphylococcus aureus; assay: Synergistic antibacterial activity against multidrug-resistant Staphylococcus aureus isolate 2919 in presence of methicillin by broth microdilution assay; assay type: functional; summary of the method: as §3
[24] = tested on: Staphylococcus aureus; assay: Synergistic antibacterial activity against multidrug-resistant Staphylococcus aureus isolate 757 in presence of cefuroxime by broth microdilution assay; assay type: functional
[25] = tested on: Staphylococcus aureus; assay: Synergistic antibacterial activity against multidrug-resistant Staphylococcus aureus isolate 3267 in presence of cefuroxime by broth microdilution assay; assay type: functional; summary of the method: as §3
[26] = tested on: Staphylococcus aureus; assay: Synergistic antibacterial activity against multidrug-resistant Staphylococcus aureus isolate 3332 assessed as fractional Inhibitory concentration index in presence of amoxicillin by broth microdilution assay; assay type: functional
[27] = tested on: Staphylococcus aureus; assay: Synergistic antibacterial activity against multidrug-resistant Staphylococcus aureus isolate 85 assessed as fractional Inhibitory concentration index in presence of meropenem by broth microdilution assay; assay type: functional
[28] = tested on: Staphylococcus aureus; assay: Synergistic antibacterial activity against multidrug-resistant Staphylococcus aureus isolate 2919 assessed as fractional Inhibitory concentration index in presence of meropenem by broth microdilution assay; assay type: functional
[29] = tested on: Staphylococcus aureus; assay: Synergistic antibacterial activity against multidrug-resistant Staphylococcus aureus isolate 2973 assessed as fractional Inhibitory concentration index in presence of cloxacillin by broth microdilution assay; assay type: functional
[30] = tested on: Staphylococcus aureus; assay: Synergistic antibacterial activity against multidrug-resistant Staphylococcus aureus isolate 2895 in presence of methicillin by broth microdilution assay; assay type: functional; summary of the method: as §3
[31] = tested on: Staphylococcus aureus; assay: Synergistic antibacterial activity against multidrug-resistant Staphylococcus aureus isolate 2490 assessed as fractional Inhibitory concentration index in presence of cefuroxime by broth microdilution assay; assay type: functional; summary of the method: as §4
[32] = tested on: Staphylococcus aureus; assay: Synergistic antibacterial activity against multidrug-resistant Staphylococcus aureus isolate 774 in presence of meropenem by broth microdilution assay; assay type: functional
[33] = tested on: Staphylococcus aureus; assay: Antibacterial activity against multidrug-resistant Staphylococcus aureus isolate 757 by broth microdilution assay; assay type: functional; summary of the method: as §2
[34] = tested on: Staphylococcus aureus; assay: Synergistic antibacterial activity against multidrug-resistant Staphylococcus aureus isolate 1136 in presence of cloxacillin by broth microdilution assay; assay type: functional; summary of the method: as §1
[35] = tested on: Staphylococcus aureus; assay: Synergistic antibacterial activity against multidrug-resistant Staphylococcus aureus isolate 2490 in presence of meropenem by broth microdilution assay; assay type: functional; summary of the method: as §1
[36] = tested on: Staphylococcus aureus; assay: Synergistic antibacterial activity against multidrug-resistant Staphylococcus aureus isolate 3267 assessed as fractional Inhibitory concentration index in presence of amoxicillin by broth microdilution assay; assay type: functional
[37] = tested on: Staphylococcus aureus; assay: Synergistic antibacterial activity against multidrug-resistant Staphylococcus aureus isolate 3332 assessed as fractional Inhibitory concentration index in presence of cloxacillin by broth microdilution assay; assay type: functional
[38] = tested on: Staphylococcus aureus; assay: Synergistic antibacterial activity against multidrug-resistant Staphylococcus aureus isolate 1344 in presence of methicillin by broth microdilution assay; assay type: functional; summary of the method: as §1

CCCCCCCCCNc1ccc(F)c(C(N)=O)c1F
MIC [1]: 1 µg/mL
MIC [2]: 2 µg/mL
Activity [3]: 100%
MIC [4]: 8 µg/mL
MIC [5]: 128 µg/mL (≈ 429 µM)
MIC [6]: 2 µg/mL
fractional inhibitory concentration index (FICI) [7]: 8
MIC [8]: 2 µg/mL
MIC [9]: 4 µg/mL
IC50 [10]: > 100 µM
MIC [11]: 4 µg/mL
fractional inhibitory concentration index (FICI) [12]: 5
MIC [13]: 1 µg/mL
MIC [14]: 1020 µg/mL (≈ 3430 µM)
MIC [15]: 4 µg/mL
fractional inhibitory concentration index (FICI) [16]: 1
MIC [17]: 1 µg/mL
MIC [18]: 2 µg/mL
MIC [19]: 8 µg/mL
fractional inhibitory concentration index (FICI) [20]: 0.2
fractional inhibitory concentration index (FICI) [21]: 0.3
fractional inhibitory concentration index (FICI) [22]: 1.3
MIC [23]: 4 µg/mL
MIC [24]: 2 µg/mL
MIC [25]: 2 µg/mL
fractional inhibitory concentration index (FICI) [26]: 0.6
fractional inhibitory concentration index (FICI) [27]: 4
fractional inhibitory concentration index (FICI) [28]: 4.3
fractional inhibitory concentration index (FICI) [29]: 0.1
MIC [30]: 4 µg/mL
fractional inhibitory concentration index (FICI) [31]: 0.2
MIC [32]: 4 µg/mL
MIC [33]: 128 µg/mL (≈ 429 µM)
MIC [34]: 2 µg/mL
MIC [35]: 4 µg/mL
fractional inhibitory concentration index (FICI) [36]: 0.3
fractional inhibitory concentration index (FICI) [37]: 0.4
MIC [38]: 4 µg/mL
